Test results from ChEMBL document CHEMBL4316598, “Synthesis, antiproliferative and apoptosis induction potential activities of novel bis(indolyl)hydrazide-hydrazone derivatives” (Bioorg Med Chem, 2019).
Calls of active or inactive are those of the source. The calls are words filed in the database; no cut-off is given here.

Legend:
[1] = tested on: MCF7; experiment: Induction of apoptosis in human MCF7 cells assessed as effect on Mcl-1 long level at 1 to 3 uM after 24 hrs by Western blot analysis; type: functional, cell-based
How it was run: (§1)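 Cells were treated at 1, 3 and 5 µM for 24 h at 37 °C. Lysis was in ice-cold Triton X-100 buffer with protease and phosphatase inhibitors; nuclear proteins were extracted separately. Protein was quantified by BCA. Lysates were separated by electrophoresis, transferred to nitrocellulose and blocked in non-fat milk for 1 h. Primary antibody was applied overnight at 4 °C and secondary for 1 h at 28 °C. Detection was by enhanced chemiluminescence.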

[2] = tested on: MCF7; experiment: Induction of apoptosis in human MCF7 cells assessed as early apoptotic cells at 1 uM after 12 hrs by annexin-V FITC/propidium iodide staining based flow cytometric analysis relative to control; type: functional
How it was run: (§2)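 Cells were grown in DMEM with 10% heat-inactivated FBS at 37 °C and 5% CO₂, then plated at 500,000 cells/well in 24-well plates. They were treated from a DMSO stock (DMSO ≤0.1%) for 8, 12 or 16 h. After a PBS wash, cells were resuspended in binding buffer (10 mM HEPES pH 7.4, 2.5 mM CaCl₂, 140 mM NaCl, 0.1% BSA), stained 40 min with FITC-annexin V, then with PI, and run on the flow cytometer immediately. Values are the mean of three independent experiments.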

[3] = tested on: HeLa; experiment: Induction of apoptosis in human HeLa cells assessed as early apoptotic cells at 1 uM after 16 hrs by annexin-V FITC/propidium iodide staining based flow cytometric analysis relative to control; type: functional; how it was run: as §2
[4] = tested on: HeLa; experiment: Induction of ROS generation in human HeLa cells at 5 uM after 8 hrs by DCFH-DA staining-based fluorescence spectrophotometric analysis relative to control; type: functional
How it was run: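 DCFH-DA ROS: HeLa or MCF-7 cells at 2×10^6/well cultured 12 h, treated 4 or 8 h; t-BHP (10 μM) is the positive control. DCFH-DA 10 μM added for 10 min at 37 °C, cells washed twice with PBS. Fluorescence read at ex 485/em 520 nm. For the NAC arm, NAC (5 mM) is added to the medium before treatment.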

[5] = tested on: MCF7; experiment: Induction of nitric oxide production in human MCF7 cells at 1 uM measured over 8 hrs by Griess reaction based assay relative to control; type: functional
How it was run: (§3)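 Cells seeded at 2×10^6 cells/well for 12 h, then exposed to 1, 5 and 10 μM compound for 8 h at 37 °C. Culture supernatant mixed with Griess reagent (0.002% N-1-naphthyl-ethylenediamine dihydrochloride, 0.5% sulfanilic acid, 14% glacial acetic acid). Nitrite read by absorbance at 550 nm and compared with vehicle group.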

[6] = tested on: MCF7; experiment: Induction of nitric oxide production in human MCF7 cells at 5 uM measured over 8 hrs by Griess reaction based assay relative to control; type: functional; how it was run: as §3
[7] = organism: Homo sapiens; experiment: Inhibition of PKA phosphorylation (unknown origin) after 5 to 60 mins by bioluminescence assay
How it was run: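 Kinase activity measured with compound at 1, 5, 10 and 50 μM, using a Kinase Reaction Rate Kit. Phosphorylation was followed by bioluminescent monitoring of ATP consumption, with light read at 5 min and 1 h. Staurosporine served as positive control. Data given as % kinase inhibition (% of control activity), from two separate experiments.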

[8] = biological target: T1, Tyrosine-protein phosphatase non-receptor type 1 (Homo sapiens) (UniProt P18031); experiment: Inhibition of recombinant human PTP1B using 6,8-difluoro-4-methylumbelliferyl phosphate fluorogenic substrate at 50 uM measured over 30 mins by fluorescence assay relative to control
T1 sequence (whole entry): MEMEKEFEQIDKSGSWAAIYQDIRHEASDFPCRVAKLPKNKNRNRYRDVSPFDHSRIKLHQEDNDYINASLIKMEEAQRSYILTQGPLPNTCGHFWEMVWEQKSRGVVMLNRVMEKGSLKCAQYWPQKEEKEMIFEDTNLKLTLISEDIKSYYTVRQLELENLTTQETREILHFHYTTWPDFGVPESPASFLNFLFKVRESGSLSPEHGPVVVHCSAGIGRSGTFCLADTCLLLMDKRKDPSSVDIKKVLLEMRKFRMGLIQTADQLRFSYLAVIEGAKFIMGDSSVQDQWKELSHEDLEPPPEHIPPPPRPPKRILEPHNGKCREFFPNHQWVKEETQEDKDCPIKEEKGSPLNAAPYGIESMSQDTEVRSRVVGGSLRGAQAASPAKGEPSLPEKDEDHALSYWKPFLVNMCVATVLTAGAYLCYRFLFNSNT
How it was run: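 Recombinant human PTP1B, 1.56 ng/well, in buffer of 25 mM HEPES, 50 mM NaCl, 2.5 mM EDTA, DTT and 0.01 mg/mL human albumin. Preincubated with compound for 30 min in the dark, then DiFMUP added (25 μL of 10 μM solution). Fluorescence read after 10 min (ex 360/em 465 nm). Triplicates; % inhibition relative to PTP inhibitor IV (0.16 mM) and buffer controls.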

[9] = tested on: HeLa; experiment: Effect on mitochondrial membrane potential in human HeLa cells assessed as shift change at 5 uM after 1 hrs by Rhodamine 123 dye-based fluorescence assay; type: functional, cell-based
How it was run: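 Mitochondrial potential: HeLa or MCF-7 cells treated with 5 µM (final) for 1, 2, 4 and 8 h. Rhodamine 123 added, cells incubated 30 min at 37 °C, washed with PBS, and analysed by flow cytometry. Fluorescence histogram shift is compared with control.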

[10] = tested on: MCF7; experiment: Induction of caspase-dependent apoptosis in human MCF7 cells assessed as activation of caspase-6 at 1 to 3 uM after 24 hrs by Western blot analysis; type: functional, cell-based; how it was run: as §1
[11] = tested on: MCF7; experiment: Induction of caspase-dependent apoptosis in human MCF7 cells assessed as activation of caspase-8 at 1 to 3 uM after 24 hrs by Western blot analysis; type: functional, cell-based; how it was run: as §1
[12] = tested on: HeLa; experiment: Induction of caspase-dependent apoptosis in human HeLa cells assessed as activation of caspase-6 at 1 to 3 uM after 24 hrs by Western blot analysis; type: functional, cell-based; how it was run: as §1
[13] = tested on: MCF7; experiment: Induction of apoptosis in human MCF7 cells assessed as increase in Mcl-1 short level at 1 to 3 uM after 24 hrs by Western blot analysis; type: functional, cell-based; how it was run: as §1
[14] = tested on: HeLa; experiment: Induction of apoptosis in human HeLa cells assessed as increase in Mcl-1 short level at 1 to 3 uM after 24 hrs by Western blot analysis; type: functional, cell-based; how it was run: as §1
[15] = tested on: MCF7; experiment: Induction of apoptosis in human MCF7 cells assessed as change in Bid level at 1 to 3 uM after 24 hrs by Western blot analysis; type: functional, cell-based; how it was run: as §1
[16] = tested on: HeLa; experiment: Induction of apoptosis in human HeLa cells assessed as up-regulation of acetylated p53 level at 5 uM after 24 hrs by sandwich ELISA; type: functional, cell-based
How it was run: (§4)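 Cells were treated at 5 µM for 12, 24 and 48 h. Lysis was in ice-cold lysis buffer with 1 mM PMSF (5 min on ice), followed by three freeze-thaw cycles and a 10 min spin at 4 °C. Acetylated and total p53 were measured in the supernatant by kit sandwich ELISA, read at 450 nm. The control index is sample absorbance divided by that of untreated cells at the same time. Values are mean ± SD of triplicate experiments.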

[17] = tested on: HeLa; experiment: Induction of apoptosis in human HeLa cells assessed as up-regulation of total p53 level at 5 uM after 12 hrs by sandwich ELISA; type: functional, cell-based; how it was run: as §4
[18] = tested on: MCF7; experiment: Induction of ERK/MAPK signal transduction pathway in human MCF7 cells assessed as increase in c-fos level; type: cell-based

inhibition [7]: Dose-dependent effect | inhibition [8]: 48%
SMILES: Cn1cc(/C=N\NC(=O)c2cn(C)c3ccc(Br)cc23)c2ccccc21
Activity [1]: inactive | Activity [2]: 21.18% | Activity [3]: 12.23% | Activity [4]: 58.9% | Activity [5]: 32.1% | Activity [6]: 48.9% | Activity [9]: Active | Activity [10]: inactive | Activity [11]: inactive | Activity [12]: inactive | Activity [13]: Active | Activity [14]: Active | Activity [15]: inactive | Activity [16]: Active | Activity [17]: Active | Activity [18]: Active
